pIC50, pKi: −log10 of the molar value. *1 amine or outer side, *2 acyl side, *3 side chain or, on linkers, in order; H or OH if unused. Where a SMILES comes first, the peptide text is derived from it. [ ]: non-standard residue; d: D form. X1 = Cc1ccc2c(c1)CCN([*:1])[C@@H]2C(=O)[*:2]
Tests used:
Casp9 = molecular target: T1, Casp9 (Homo sapiens, UniProt P55211); assay: in vitro caspase panel assay, Casp9; format: biochemical
T1 sequence (P55211 1-315 limits assumed): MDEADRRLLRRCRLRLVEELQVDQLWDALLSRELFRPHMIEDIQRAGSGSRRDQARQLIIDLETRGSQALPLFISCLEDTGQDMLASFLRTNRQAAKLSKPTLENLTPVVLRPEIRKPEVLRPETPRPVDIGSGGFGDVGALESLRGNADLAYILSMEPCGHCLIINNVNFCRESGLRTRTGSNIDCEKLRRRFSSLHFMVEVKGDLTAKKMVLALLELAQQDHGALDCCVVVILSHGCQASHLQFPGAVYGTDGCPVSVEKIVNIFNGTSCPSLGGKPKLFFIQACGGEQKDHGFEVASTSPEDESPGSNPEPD
T1 sequence (P55211 331-416 limits assumed): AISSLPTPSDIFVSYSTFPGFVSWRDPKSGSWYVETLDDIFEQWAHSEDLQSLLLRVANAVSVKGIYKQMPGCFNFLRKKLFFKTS

Casp6 = molecular target: T2, Casp6 (Homo sapiens, UniProt P55212); assay: in vitro caspase panel assay, Casp6; format: biochemical
T2 sequence (P55212 24-179 limits assumed): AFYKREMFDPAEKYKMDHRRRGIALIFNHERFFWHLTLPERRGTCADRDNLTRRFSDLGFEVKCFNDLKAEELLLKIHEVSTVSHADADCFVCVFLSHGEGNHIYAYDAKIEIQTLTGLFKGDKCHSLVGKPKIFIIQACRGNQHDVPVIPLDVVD
T2 sequence (P55212 194-293 limits assumed): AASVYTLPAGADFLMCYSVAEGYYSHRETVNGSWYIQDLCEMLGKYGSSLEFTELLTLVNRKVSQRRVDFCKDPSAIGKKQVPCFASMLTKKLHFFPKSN

Cathepsin B = Cathepsin B (Homo sapiens, UniProt P07858); assay: Cathepsin B inhibition; format: biochemical
[1] = test system: cultured rat hippocampal neurons expressing P301S tau; format: cell-based; conditions: 10 μM for 3 days, versus untreated wild-type and P301S tau neurons
Procedure, shortened: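 Primary hippocampal cultures from Sprague-Dawley rat pups at postnatal day 0 or 1. At 5–7 DIV, neurons were co-transfected with plasmids for DsRed (morphology label) and GFP-tagged wild-type or P301S tau. Test compound was added at 17–18 DIV for 3 days. Live neurons were imaged at 20–21 DIV.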

[2] = test system: primary hippocampal neurons from transgenic mice overexpressing P301S tau; assay: mEPSC recording in primary hippocampal neurons from PS19; format: cell-based, mouse; conditions: 10 μM, 3 days; for average frequency of mEPSCs: six groups
[3] = molecular target: T3, Casp2-mediated cleavage of tau at D314 (Homo sapiens, UniProt P42575); assay: in vitro caspase-2-catalyzed tau cleavage assay; format: biochemical
T3 sequence (P42575 170-325 limits assumed): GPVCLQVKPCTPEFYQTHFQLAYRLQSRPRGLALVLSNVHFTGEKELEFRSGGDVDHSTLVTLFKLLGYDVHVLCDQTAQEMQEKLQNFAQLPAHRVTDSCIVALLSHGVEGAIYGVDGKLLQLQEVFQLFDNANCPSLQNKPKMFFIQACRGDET
T3 sequence (P42575 348-452 limits assumed): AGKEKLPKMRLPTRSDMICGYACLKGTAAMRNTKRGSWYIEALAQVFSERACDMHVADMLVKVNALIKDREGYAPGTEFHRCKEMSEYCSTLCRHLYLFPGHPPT

Casp7 = molecular target: T4, Casp7 (Homo sapiens, UniProt P55210); assay: in vitro caspase panel assay, Casp7; format: biochemical
T4 sequence (P55210 24-198 limits assumed): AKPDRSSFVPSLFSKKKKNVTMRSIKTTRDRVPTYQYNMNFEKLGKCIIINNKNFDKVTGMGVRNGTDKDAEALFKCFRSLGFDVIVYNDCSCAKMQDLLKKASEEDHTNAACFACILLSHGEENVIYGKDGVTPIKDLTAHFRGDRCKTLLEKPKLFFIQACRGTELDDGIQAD
T4 sequence (P55210 207-303 limits assumed): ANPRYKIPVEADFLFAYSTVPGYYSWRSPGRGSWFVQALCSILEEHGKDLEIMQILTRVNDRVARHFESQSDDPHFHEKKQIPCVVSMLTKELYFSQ

Casp1 = molecular target: T5, Casp1 (Homo sapiens, UniProt P29466); assay: in vitro caspase panel assay, Casp1; format: biochemical
T5 sequence (P29466 120-297 limits assumed): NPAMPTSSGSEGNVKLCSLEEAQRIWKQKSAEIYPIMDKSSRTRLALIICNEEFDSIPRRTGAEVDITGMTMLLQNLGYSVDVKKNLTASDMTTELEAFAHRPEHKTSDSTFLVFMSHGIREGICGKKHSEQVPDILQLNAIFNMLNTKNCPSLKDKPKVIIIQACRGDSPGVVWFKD
T5 sequence (P29466 317-404 limits assumed): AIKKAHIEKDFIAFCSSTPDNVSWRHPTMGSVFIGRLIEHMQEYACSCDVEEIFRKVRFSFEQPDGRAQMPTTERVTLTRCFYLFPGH

Thrombin a = Thrombin a (Homo sapiens, UniProt P00734); assay: Thrombin a inhibition; format: biochemical
Casp3 = molecular target: T6, Casp3 (Homo sapiens, UniProt P42574); assay: fluorescence-based in vitro biochemical; conditions: for Casp2 Selectivity, Ki (Casp3) / Ki (Casp2): Table 1
T6 sequence (P42574 29-175 limits assumed): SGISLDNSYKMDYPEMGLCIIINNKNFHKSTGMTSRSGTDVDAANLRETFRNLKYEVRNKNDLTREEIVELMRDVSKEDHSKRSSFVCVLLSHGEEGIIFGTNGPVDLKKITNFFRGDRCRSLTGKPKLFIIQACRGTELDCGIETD
T6 sequence (P42574 176-277 limits assumed): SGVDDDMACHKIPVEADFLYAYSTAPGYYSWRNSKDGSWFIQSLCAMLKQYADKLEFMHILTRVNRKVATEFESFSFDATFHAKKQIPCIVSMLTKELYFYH

Casp2 = molecular target: T7, Casp2 (Homo sapiens, UniProt P42575); assay: fluorescence-based in vitro biochemical
T7 sequence (P42575 170-325 limits assumed): T3 sequence (P42575 170-325 limits assumed)
T7 sequence (P42575 348-452 limits assumed): T3 sequence (P42575 348-452 limits assumed)

Compound	pKi (Casp9)	selectivity Casp2 versus Casp9 (Casp9) [fold]	pKi (Casp6)	selectivity Casp2 versus Casp6 (Casp6) [fold]	pIC50 (Cathepsin B)	activity at cathepsin B (Cathepsin B)	density of dendritic spines [1]	average amplitude of mEPSC responses, Tau −/+ versus Tau −/− neurons [2]	cumulative curve of mEPSC amplitudes, Tau −/+ compared with Tau −/− [2]	average frequency of mEPSCs [2]	pIC50 [3]	pKi (Casp7)	selectivity Casp2 versus Casp7 (Casp7) [fold]	pKi (Casp1)	selectivity Casp2 versus Casp1 (Casp1) [fold]	pIC50 (Thrombin a)	activity at thrombin (Thrombin a)	pKi (Casp3)	Casp2 Selectivity, Ki (Casp3) / Ki (Casp2) (Casp3)	pKi (Casp2)
Cc1ccc2c(c1)CCN(C(=O)[C@@H](NC(=O)[C@H](CCCC(=O)O)NC(=O)[C@@H]1Cc3ccccc3N1)C(C)C)[C@@H]2C(=O)N[C@H](C#N)CC(=O)O [Compound 1, (S)-6-(((S)-1-((S)-1-(((S)-2-carboxy-1-cyanoethyl)carbamoyl)-6-methyl-3,4-dihydroisoquinolin-2(1H)-yl)-3-methyl-1-oxobutan-2-yl)amino)-5-((S)-indoline-2-carboxamido)-6-oxohexanoic acid]	< 4.50	> 2000	< 4.00	> 2000	4.73	weak activity	no significant differences	do not differ significantly	not significantly shifted	no significant differences	5.69	4.80	> 2000	< 4.00	> 2000	< 4.00	weak activity	6.03	123	8.12
CC(=O)N[C@H](C(=O)N[C@@H](CC(=O)O)C(=O)N[C@H](C(=O)N1CCc2cc(C)ccc2[C@H]1C(=O)N[C@H](C=O)CC(=O)O)C(C)C)C(C)C [Compound 2b, (S)-3-((S)-2-acetamido-3-methylbutanamido)-4-(((S)-1-((S)-1-(((S)-1-carboxy-3-oxopropan-2-yl)carbamoyl)-6-methyl-3,4-dihydroisoquinolin-2(1H)-yl)-3-methyl-1-oxobutan-2-yl)amino)-4-oxobutanoic acid] (Ac-VDV[X1]D-aldehyde)	< 4.50		< 4.00		4.42				shifted to the left but less markedly	no significant differences		< 4.50		5.56					70	
